Where only a bound is given, the exact number is not on record here.

The target of data set [1] is T1, Human immunodeficiency virus type 1 protease (Human immunodeficiency virus 1, UniProt Q72874). The experiment in a line: In vitro inhibition of HIV-1.
For data set [2], the system named is Human immunodeficiency virus 1. The data set can be described thus: Effective concentration to inhibit replication of viral strain HIV-1 IIIB in acutely infected C8166T cells. The following applies: Human immunodeficiency virus 1, C8166T. The class given is functional, organism-based. An outline of the steps:
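HIV-1 IIIB infected C8166 T cells at MOI 0.001 in complete medium, then cultured 3 days with serially diluted inhibitor. Extracellular p24 core antigen was measured by ELISA on pooled supernatants (8 replicas) to give percent inhibition. EC50 came from a nonlinear Hill fit.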

Data set [3] can be described thus: Oral bioavailability in rat (dose 5 mg/kg). The format is ADME, organism-based. The following applies: in vivo.
Data set [4] in a line: Half life for the clearance after intravenous (iv) administration of 1 mg/kg. The format is ADME, organism-based. Also noted: dose 1 mg/kg, route intravenous. The following applies: in vivo.
Data set [5] can be described thus: The plasma concentration is evaluated after oral administration a dose of 5 mg/kg. The format is ADME, organism-based. Also noted: dose 5 mg/kg, route oral.
Data set [6] is described as follows: Area Under the Curve (AUC) for the compound is evaluated after the oral administration at 5 mg/kg. The following applies: in vivo. Also noted: dose 5 mg/kg, route oral. The class given is ADME, organism-based.
In data set [7] the test system is Human immunodeficiency virus 2. The experiment in a line: Effective concentration to inhibit replication of viral strain HIV-2 ROD in acutely infected C8166T cells. The format is functional, organism-based. To be noted: Human immunodeficiency virus 2, C8166T.
In data set [8] the target is T1, Human immunodeficiency virus type 1 protease. The data set can be described thus: The inhibitory concentration was evaluated for viral strains HIV-2 ROD using a HIV protease HPLC based assay.
Data set [9] relates to Human immunodeficiency virus 1. The experiment in a line: The binding affinity is evaluated for viral strains HIV-1 IIIB. The class given is functional, organism-based.
For data set [10], the system named is Human immunodeficiency virus 2. The experiment in a line: The binding affinity is evaluated for viral strains HIV-2 ROD. The format is functional, organism-based.
Data set [11] can be described thus: The compound was evaluated for oral bioavailability in the rat at a peroral (po) dose of 5 mg/kg. The class given is ADME, organism-based. To be noted: in vivo.
Data set [12] in a line: The plasma concentration is evaluated after oral administration of 5 mg/kg. The format is ADME, organism-based. Set-up: dose 5 mg/kg, route oral.
The test system of data set [13] is Human immunodeficiency virus 2. The data set can be described thus: The binding affinity is evaluated for viral strains HIV-2 ROD. The format is functional, organism-based.
A short description of data set [14]: Half life for the clearance after intravenous (iv) administration of dose of 1 mg/kg. The class given is ADME, organism-based. Set-up: dose 1 mg/kg, route intravenous. To be noted: in vivo.

By IC50 is commonly meant the concentration that inhibits the measured activity by half. A lower IC50 goes with inhibition by little substance. Turning to `CC(C)(C)NC(=O)[C@@H]1C[C@H](OCc2ccncc2)CCN1C[C@@H](O)[C@H](Cc1ccccc1)NC(=O)/C=C/c1ccccc1`, the half-inhibitory concentration (IC50) in data set [1] is 11000 nM.

As to `CC(C)(C)NC(=O)[C@@H]1C[C@H](OCc2ccncc2)CCN1C[C@@H](O)[C@H](Cc1ccccc1)NC(=O)OCc1ccccc1`, the IC50 in data set [1] was found to be 400 nM.

In [1], `Cc1ccccc1OCC(=O)N[C@@H](Cc1ccccc1)[C@H](O)CN1CC[C@@H](OCc2ccncc2)C[C@H]1C(=O)NC(C)(C)C` returned an IC50 of 120 nM.

Turning to `CC(C)(C)NC(=O)[C@@H]1C[C@H](OCc2ccncc2)CCN1C[C@@H](O)[C@H](Cc1ccccc1)NC(=O)COc1ccccc1`, the IC50 in data set [1] amounted to 1100 nM.

Regarding `CC(C)(C)NC(=O)[C@@H]1C[C@H](OCc2ccncc2)CCN1C[C@@H](O)[C@H](Cc1ccccc1)NC(=O)CSc1ccccc1`, it took 4200 nM to reach half-maximal inhibition in data set [1] (IC50).

One may read the EC50 as the concentration giving half of the maximal effect. Low values mean greater potency, high ones weaker potency. In turn, `Cc1cccc(C)c1OCC(=O)N[C@@H](Cc1ccccc1)[C@H](O)CN1C[C@H]2CCCC[C@H]2C[C@H]1C(=O)NC(C)(C)C` had an IC50 in [1] of 8.4 nM. Also, the 50% effective concentration (EC50) in [2] is 100 nM.

As for `Cc1cccc(C)c1CCC(=O)N[C@@H](Cc1ccccc1)[C@H](O)CN1CC[C@@H](OCc2ccncc2)C[C@H]1C(=O)NC(C)(C)C`, the IC50 in data set [1] stood at 2400 nM.

As usually defined, the bioavailability is the share of a dose that reaches the circulation, judged against a reference dose that is usually intravenous. Read a low bioavailability as poor availability. As usually defined, the half-life is the time in which the quantity being followed falls by half. Read a high half-life as slow loss. The term Cmax denotes the highest concentration seen after dosing. The term AUC denotes concentration integrated over time. With `Cc1cccc(C)c1OCC(=O)N[C@@H](Cc1ccccc1)[C@H](O)CN1CC[C@@H](SCc2cccnc2)C[C@H]1C(=O)NC(C)(C)C`, the bioavailability in data set [3] was found to be 37%. Also, in data set [1], inhibition was half-maximal at 1.7 nM (IC50). In [2], this compound displayed an EC50 of 6 nM. The compound further showed a half-life in data set [4] of 30 min. This compound also yielded a Cmax in data set [5] of 2320 nM. The same compound displayed an AUC in data set [6] of 3.26 µM·h.

In turn, `Cc1ccccc1CCC(=O)N[C@@H](Cc1ccccc1)[C@H](O)CN1CC[C@@H](OCc2ccncc2)C[C@H]1C(=O)NC(C)(C)C` showed an IC50 in data set [1] of 2500 nM.

In general, Ki refers to a measure of affinity in units of concentration, obtained from inhibition or displacement. On to `CC(C)[C@H](NC(=O)c1ccc2ccccc2n1)C(=O)N[C@@H](Cc1ccccc1)[C@H](O)CN1CC[C@@H](OCc2ccncc2)C[C@H]1C(=O)NC(C)(C)C`, for which the EC50 in [7] worked out at 25 nM; in [2], 5 nM. In addition, half-maximal inhibition in data set [8] (IC50) was put at 10 nM. For the same compound, the Ki in [9] worked out at 0.031 nM; in data set [10], 0.13 nM.

Take `CC(C)(C)NC(=O)[C@@H]1C[C@H](OCc2ccncc2)CCN1C[C@@H](O)[C@H](Cc1ccccc1)NC(=O)O[C@@H]1CCOC1`: in data set [1], half-maximal inhibition (IC50) was put at 260 nM.

In turn, `Cc1cccc(C)c1OCC(=O)N[C@@H](Cc1ccccc1)[C@H](O)CN1CC[C@@H](SCc2ccncc2)C[C@H]1C(=O)NC(C)(C)C` had a bioavailability in data set [11] of 22%. In data set [1], this compound showed an IC50 of 1.8 nM. In data set [2], this compound showed an EC50 of 4 nM. This compound also had a half-life in data set [4] of 42 min. The compound further showed an AUC in data set [6] of 1.71 µM·h. This compound also yielded a Cmax in data set [12] of 1660 nM.

As to `Cc1cccc(C)c1COC(=O)N[C@@H](Cc1ccccc1)[C@H](O)CN1CC[C@@H](OCc2ccncc2)C[C@H]1C(=O)NC(C)(C)C`, the IC50 in data set [1] came to 420 nM.

For `Cc1cccc(C)c1OCC(=O)N[C@@H](Cc1ccccc1)[C@H](O)CN(CC(C)C)S(=O)(=O)c1ccc(N)cc1`, the IC50 in data set [1] worked out at 2.6 nM. This compound also registered a half-maximal effective concentration (EC50) in [2] of 20 nM.

Turning to `Cc1ccccc1COC(=O)N[C@@H](Cc1ccccc1)[C@H](O)CN1CC[C@@H](OCc2ccncc2)C[C@H]1C(=O)NC(C)(C)C`, in [1], the IC50 was 210 nM.

Compound `Cc1cccc(C)c1OCC(=O)N[C@@H](Cc1ccccc1)[C@H](O)CN1CC[C@@H](Sc2ccncc2)C[C@H]1C(=O)NC(C)(C)C` gave a bioavailability in [3] of 61%. Also, the figures for the EC50 in data set [7] and in data set [2] were 3 nM and 2 nM, respectively. The Ki in data set [9] turned out to be 0.006 nM; in [13], 0.023 nM. In addition, in [4], the half-life was 24 min. In data set [6], this compound displayed an AUC of 1.77 µM·h.

On to `Cc1cccc(C)c1OCC(=O)N[C@@H](Cc1ccccc1)[C@H](O)CN1CC[C@@H](OCc2ccncc2)C[C@H]1C(=O)NC(C)(C)C`, for which the IC50 in data set [1] was found to be 7 nM. Moreover, the EC50 in data set [2] amounted to 24 nM.

In turn, `Cc1cccc(C)c1OC(C)C(=O)N[C@@H](Cc1ccccc1)[C@H](O)CN1CC[C@@H](OCc2ccncc2)C[C@H]1C(=O)NC(C)(C)C` (stereo not given in full) yielded an IC50 in data set [1] of 20 nM.

As for `CC(C)(C)NC(=O)[C@@H]1C[C@H](OCc2ccncc2)CCN1C[C@@H](O)[C@H](Cc1ccccc1)NC(=O)CCc1ccccc1`, inhibition in data set [1] was half-maximal at 1400 nM (IC50).

Turning to `Cc1cc(S[C@@H]2CCN(C[C@@H](O)[C@H](Cc3ccccc3)NC(=O)COc3c(C)cccc3C)[C@H](C(=O)NC(C)(C)C)C2)nc(C)n1`, the bioavailability in data set [3] came to 29%. In data set [1], the IC50 was 1.5 nM. The compound further displayed a half-maximal effective concentration (EC50) in data set [2] of 1 nM. In data set [14], this compound showed a half-life of 102 min. Moreover, in data set [6], the AUC was 1.67 µM·h.

Take `Cc1c(O)cccc1C(=O)N[C@@H](Cc1ccccc1)[C@H](O)CN1CC[C@@H](OCc2ccncc2)C[C@H]1C(=O)NC(C)(C)C`: in data set [1], inhibition was half-maximal at 12 nM (IC50). This compound registered an EC50 in [2] of 32 nM.

With `CC(C)(C)NC(=O)[C@@H]1C[C@H](OCc2ccncc2)CCN1C[C@@H](O)[C@H](Cc1ccccc1)NC(=O)CCCc1ccccc1`, the IC50 in data set [1] was above 20000 nM.

(Values after ChEMBL document CHEMBL1132975, “2',6'-Dimethylphenoxyacetyl: a new achiral high affinity P(3)-P(2) ligand for peptidomimetic-based HIV protease inhibitors” (J Med Chem, 2000).)
